Converted amounts (≈) assume the structure as drawn. Where two headings read alike, the source gives them in different places.
Key:
NCI-H460 = assay: MTT assay, cell viability after 72 h; type: cell-based, human; conditions: read-out: IC50 (at day 3)
In short: (§1)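 Cells were kept in RPMI-1640 with 10% FBS at 37 °C and 5% CO₂, grown to confluency, seeded at 5,000–7,000 per well, and incubated 24 h. Medium was replaced with medium holding test compound, diluted from a 1% DMSO/water suspension, in six replicates each in triplicate. After 72 h, MTT in PBS was added for 4 h. Medium was then removed, formazan dissolved in DMSO, and OD read at 540 nm.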

NCI-H1975 = assay: MTT assay, cell viability after 72 h; type: cell-based, human; conditions: read-out: IC50 (at day 3)
In short: as §1

HCC827 = assay: MTT assay, cell viability after 72 h; type: cell-based, human; conditions: read-out: IC50 (at day 3)
In short: as §1

[1] = Water solubility from a filtered saturated solution, by weight; type: physicochemical; conditions: for solubility: thermodynamic from solid
[2] = system: NSCLC cell lines NCI-H460, NCI-H1975, and HCC827; assay: MTT assay, values stated for the whole panel of NSCLC cell lines; type: cell-based, human; conditions: for IC50: Homo sapiens, 72 h, read-out: IC50 values against the panel of cancer cell lines
In short: as §1

NCI-H460 cell line = assay: Annexin V; type: cell-based, human; conditions: H460 cells
In short: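 NCI-H460 cells were seeded at 1×10^5 per well and left to adhere overnight. Test compound or cisplatin (40 µM) was diluted into medium from a 1% DMSO/water solution, and untreated controls got fresh medium, with 2 wells per treatment. After exposure, cells were washed twice in cold PBS and stained with FITC-Annexin V and PI in 1× binding buffer for 15 min at room temperature in the dark. Imaging used fluorescence microscopy at 10× and 20×.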

[3] = system: PARP and caspase-3 in NCI-H460 cells; assay: Western blotting of apoptotic proteins caspase-3 and PARP; type: cell-based, human; conditions: 5 μM
In short: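 Confluent NCI-H460 cells, seeded at 1×10^5 per well in RPMI-1640 with 10% FBS and 1% pen-strep, were serum-starved 24 h, then treated. Cells were lysed in ice-cold Tris pH 7.5/Triton X-100 buffer with protease/phosphatase inhibitors. Equal lysate amounts were run on 4–12% SDS-PAGE and moved to PVDF, then probed with PARP, caspase-3 and GAPDH antibodies (1:1,000, 4 °C overnight) and HRP anti-rabbit (1:5,000). Detection was by ECL, with GAPDH reprobe for normalization and cisplatin lysates as control.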

[4] = treatment 6 h, IC23 and cisplatin at 40 μM

| IC50 (NCI-H460; Homo sapiens, NCI-H460, 72 h) [µM] | IC50 (NCI-H1975; Homo sapiens, NCI-H1975, 72 h) [µM] | IC50 (HCC827; Homo sapiens, HCC827, 72 h) [µM] | solubility ([1]; water) [µg/mL] | IC50 [2] [µM] | SMILES | also measured |
| --- | --- | --- | --- | --- | --- | --- |
| 26 | > 30 | > 30 | 13500 | ≥ 19 | CCn1c[n+](Cc2ccc3ccccc3c2)c(Cl)c1Cl.[Br-] [Compound 1, 4,5-dichloro-1-ethyl-3-(naphthalen-2-ylmethyl)-imidazolium bromide] | – |
| 19 | 22 | > 30 | 5200 | ≥ 19 | CCCn1c[n+](Cc2ccc3ccccc3c2)c(Cl)c1Cl.[Br-] [Compound 2, 4,5-dichloro-3-(naphthalen-2-ylmethyl)-1-propylimidazolium bromide] | – |
| > 30 | 20 | > 30 | 10800 | ≥ 19 | CC(C)n1c[n+](Cc2ccc3ccccc3c2)c(Cl)c1Cl.[Br-] [Compound 3, 4,5-dichloro-1-isopropyl-3-(naphthalen-2-ylmethyl)imidazolium bromide] | – |
| 13 | 10 | 12 | 5700 | – | CCCCn1c[n+](Cc2ccc3ccccc3c2)c(Cl)c1Cl.[Br-] [Compound 4, 1-butyl-4,5-dichloro-3-(naphthalen-2-ylmethyl)-imidazolium bromide] | – |
| 10 | 12 | 12 | 3100 | 10 to 12 | CCCCCn1c[n+](Cc2ccc3ccccc3c2)c(Cl)c1Cl.[Br-] [Compound 5, 4,5-dichloro-3-(naphthalen-2-ylmethyl)-1-pentylimidazolium bromide] | – |
| 5 | 5 | 8 | 1400 | ≤ 10 | CCCCCCn1c[n+](Cc2ccc3ccccc3c2)c(Cl)c1Cl.[Br-] [Compound 6, 4,5-dichloro-1-hexyl-3-(naphthalen-2-ylmethyl)-imidazolium bromide] | – |
| 6 | 4 | 6 | – | ≤ 10 | CCCCCCCn1c[n+](Cc2ccc3ccccc3c2)c(Cl)c1Cl [Compound 7, 4,5-dichloro-1-heptyl-3-(naphthalen-2-ylmethyl)-imidazolium bromide] | – |
| 10 | 3 | 3 | 300 | ≤ 10 | CCCCCCCCCn1c[n+](Cc2ccc3ccccc3c2)c(Cl)c1Cl.[Br-] [Compound 8, 4,5-dichloro-3-(naphthalen-2-ylmethyl)-1-nonylimidazolium bromide] | – |
| 5 | 4 | – | – | ≤ 10 | CCCCCCCCCCCCn1c[n+](Cc2ccc3ccccc3c2)c(Cl)c1Cl [Compound 9, 4,5-dichloro-1-dodecyl-3-(naphthalen-2-ylmethyl)-imidazolium bromide] | – |
| > 30 | > 30 | > 30 | – | – | Clc1c(Cl)[n+](Cc2ccccc2)cn1Cc1ccccc1 [Compound 10, 1,3-dibenzyl-4,5-dichloroimidazolium bromide] | – |
| 15 | 12 | 15 | – | 12 to 15 | Clc1c(Cl)[n+](Cc2ccc3ccccc3c2)cn1Cc1ccccc1 [Compound 11, 1-benzyl-4,5-dichloro-3-(naphthalen-2-ylmethyl)-imidazolium bromide] | – |
| 4 | 6 | 9 | – | – | [Br-].c1ccc2cc(Cn3cc[n+](Cc4ccc5ccccc5c4)c3)ccc2c1 [Compound 12, 1,3-bis(naphthalen-2-ylmethyl)imidazolium bromide] | stage of apoptosis (Annexin V / PI) (NCI-H460 cell line; [4]): early stages of apoptosis |
| 3 | 4 | 5 | – | – | c1ccc2cc(Cn3c[n+](Cc4ccc5ccccc5c4)c4ccccc43)ccc2c1 [Compound 13, 1,3-bis(naphthalen-2-ylmethyl)benzimidazolium bromide] | – |
| 8 | 12 | 28 | 800 (≈ 2500 µM) | – | Cn1c(=O)c2c(ncn2Cc2ccc3ccccc3c2)n(C)c1=O [Compound 14, 1,3-dimethyl-7-(naphthalen-2-ylmethyl)xanthine] | – |
| – | – | – | – | – | Cn1c(=O)c2c(n(C)c[n+]2Cc2ccc3ccccc3c2)n(C)c1=O.[I-] [Compound 15, 1,3,9-trimethyl-7-(naphthalen-2-ylmethyl)xanthinium iodide] | IC50 (NCI-H460; NCI-H460, 72 h exposure, MTT): > 30 µM; IC50 (NCI-H1975; NCI-H1975, 72 h exposure, MTT): > 30 µM; IC50 (HCC827; HCC827, 72 h exposure, MTT): > 30 µM; H2O solubility ([1]; water, saturated solution stirred for several hours, filtered): 2600 µg/mL; anti-tumor activity against the three cell lines ([2]; NCI-H460, NCI-H1975, HCC827, result in words): no observable anti-tumor activity |
| – | – | – | – | – | Clc1ncn(CCc2cccc3ccccc23)c1Cl [Compound 16, 4,5-dichloro-1-(2-(naphthalen-1-yl)ethyl)-imidazole] | IC50 (NCI-H460; NCI-H460, 72 h exposure, MTT): > 30 µM; IC50 (NCI-H1975; NCI-H1975, 72 h exposure, MTT): > 30 µM; IC50 (HCC827; HCC827, 72 h exposure, MTT): > 30 µM |
| 8 | 8 | 11 | 400 | – | Clc1c(Cl)[n+](CCc2cccc3ccccc23)cn1CCc1cccc2ccccc12.[Br-] [Compound 17, 4,5-dichloro-1,3-bis(2-(naphthalen-1-yl)ethyl)-imidazolium bromide] | – |
| 5 | 6 | 7 | 100 | – | Clc1c(Cl)[n+](Cc2ccc3ccccc3c2)cn1CCc1cccc2ccccc12.[Br-] [Compound 18, 4,5-dichloro-1-(2-(naphthalen-1-yl)ethyl)-3-(naphthalen-2-ylmethyl)-imidazolium bromide] | water solubility compared to IC23 ([1]; result in words): did not show a significant increase |
| 12 | 14 | > 30 | – | – | Clc1c(Cl)[n+](Cc2ccccc2)cn1CCc1cccc2ccccc12 [Compound 19, 3-benzyl-4,5-dichloro-1-(2-(naphthalen-1-yl)ethyl)-imidazolium bromide] | – |
| > 30 | > 30 | > 30 | – | – | Clc1ncn(CCc2ccc3ccccc3c2)c1Cl [Compound 20, 4,5-dichloro-1-(2-(naphthalen-2-yl)ethyl)-imidazole] | – |
| 8 | 8 | 8 | – | – | Clc1c(Cl)[n+](CCc2ccc3ccccc3c2)cn1CCc1ccc2ccccc2c1 [Compound 21, 4,5-Dichloro-1,3-bis(2-(naphthalen-2-yl)ethyl)-imidazolium bromide] | – |
| 4 | 7 | 9 | – | – | Clc1c(Cl)[n+](Cc2ccc3ccccc3c2)cn1CCc1ccc2ccccc2c1 [Compound 22, 4,5-dichloro-1-(2-(naphthalen-2-yl)ethyl)-3-(naphthalen-2-ylmethyl)-imidazolium bromide] | – |
| 10 | 5 | 9 | 900 | – | Clc1c(Cl)[n+](Cc2ccc3ccccc3n2)cn1Cc1ccc2ccccc2c1.[Br-] [Compound 23, 4,5-dichloro-1-(naphthalen-2-ylmethyl)-3-(quinolin-2-ylmethyl)imidazolium bromide] | increase in aqueous solubility from IC23 ([1]; relative to IC23): ≥ 10 fold |
| – | – | – | – | – | N.N.[Cl][Pt][Cl] [cisplatin, reference compound] | IC50 (NCI-H460; NCI-H460, 72 h exposure, MTT): 3 µM; IC50 (NCI-H1975; NCI-H1975, 72 h exposure, MTT): 10 µM; IC50 (HCC827; HCC827, 72 h exposure, MTT): 4 µM; stage of apoptosis (Annexin V / PI) (NCI-H460 cell line; [4]): early-stage apoptosis; PARP-1 cleavage and amount of procaspase-3 ([3]; H460 cells, 36 h): both PARP-1 cleavage and a reduced amount of procaspase-3 |

| SMILES | IC50 (NCI-H460; Homo sapiens, NCI-H460, 72 h) [µM] | IC50 (NCI-H1975; Homo sapiens, NCI-H1975, 72 h) [µM] | IC50 (HCC827; Homo sapiens, HCC827, 72 h) [µM] | solubility ([1]; water) [µg/mL] | IC50 [2] [µM] | also measured |
| --- | --- | --- | --- | --- | --- | --- |
| Clc1c(Cl)[n+](Cc2ccc3ccccc3c2)cn1Cc1ccc2ccccc2c1.[Br-] [IC23, 4,5-dichloro-1,3-bis (naphthalen-2-ylmethyl)imidazolium bromide] | 5 | 6 | 8 | < 100 | – | stage of apoptosis (Annexin V / PI) (NCI-H460 cell line; treatment 1 h, IC23 at 40 μM): early stage of apoptosis; stage of apoptosis (Annexin V / PI) (NCI-H460 cell line; treatment 3 h, IC23 at 40 μM): latestage apoptotic cells; stage of apoptosis (Annexin V / PI) (NCI-H460 cell line; [4]): end stage of apoptosis; PARP cleavage ([3]; H460 cell lysates, 12 h): presence of cleaved PARP; levels of procaspase-3 ([3]; H460 cell lysates, 12 h): substantial reduction; PARP-1 and procaspase-3 cleavage ([3]; H460 cells, 1 h): little PARP-1 and procaspase-3 cleavage |

Reference: paper PMC4593509 (Medicinal chemistry research : an international journal for …, 2015)
